RanGTP-Imp inh = inhibitors of RanGTP-importin-beta interaction, primary screen, biochemical, FRET, CFP-Ran, YFP-importin-beta, homogeneous; Ran GTPase (GTP-bound) - importin-beta complex; 300,000 tested, 1.1% active; inhibition, % (test concentration not listed); cell-free CFP-Ran/YFP-importin-beta FRET ratio;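 active = more than half of the replicate wells show a fall in the fluorescence ratio signal beyond about 16%, limit read from the data, passing the limit was not always enough; inconclusive = exactly half of the replicate wells pass the set limit; inactive = fewer than half of replicates pass the limit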
Runt-SMMHC FRET = inhibitors of RUNX1 Runt–CBFb-SMMHC binding, primary screen, biochemical, FRET, Cerulean-Runt, Venus-CBFb-SMMHC, uHTS; 220,000 tested, 0.74% active; Cerulean-Runt/Venus-CBFb-SMMHC FRET ratio 530/480, 1 h; inhibition, % at 20 µM;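 active = mean inhibition across duplicate retests at 20 µM reaching about 50%, limit read from the data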;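 note: inhibitors lower the FRET ratio by blocking Runt binding to CBFb-SMMHC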
Target sequence (Q01196 whole entry, looked up): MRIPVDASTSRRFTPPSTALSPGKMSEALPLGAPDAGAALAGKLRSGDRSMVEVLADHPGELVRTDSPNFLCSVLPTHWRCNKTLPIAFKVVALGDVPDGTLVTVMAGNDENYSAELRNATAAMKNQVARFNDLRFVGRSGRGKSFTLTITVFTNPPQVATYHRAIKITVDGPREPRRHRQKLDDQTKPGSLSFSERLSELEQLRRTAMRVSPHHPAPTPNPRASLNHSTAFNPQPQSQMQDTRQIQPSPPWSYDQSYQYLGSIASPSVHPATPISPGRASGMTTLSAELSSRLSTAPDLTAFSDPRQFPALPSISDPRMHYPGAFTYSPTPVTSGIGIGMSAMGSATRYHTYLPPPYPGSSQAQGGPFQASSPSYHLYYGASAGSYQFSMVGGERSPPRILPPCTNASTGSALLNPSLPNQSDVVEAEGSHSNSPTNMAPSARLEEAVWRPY
Target sequence (Q13951 whole entry, looked up): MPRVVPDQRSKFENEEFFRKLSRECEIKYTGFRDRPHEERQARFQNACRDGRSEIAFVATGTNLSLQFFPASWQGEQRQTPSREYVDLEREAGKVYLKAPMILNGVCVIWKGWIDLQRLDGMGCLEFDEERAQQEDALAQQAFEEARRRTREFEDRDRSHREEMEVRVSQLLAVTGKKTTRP
Hck-Nef inh = inhibitors of Nef-activated human Hck kinase, primary screen, biochemical, Z-Lyte FRET, 384-well, Hck-YEEI; Tyrosine-protein kinase HCK (Homo sapiens), P08631; Recombinant Hck-YEEI plus Nef, Z-Lyte FRET kinase assay; inhibition, % at 20 µM; 220,000 tested, 0.68% active;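 active = Hck-Nef kinase inhibition above about 50%, limit read from the data; inactive = inhibition below that limit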
Runt-CBFb FRET = inhibitors of RUNX1 Runt–CBFb binding, primary screen, biochemical, FRET, Cerulean-Runt, Venus-CBFb, uHTS; Runt-related transcription factor 1 (Homo sapiens) + Core-binding factor subunit beta …; Cerulean-Runt/Venus-CBFb FRET ratio 530/480, 1 h; inhibition, % at 20 µM; 220,000 tested, 0.46% active; AID 1496, 2009;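 active = inhibition over about 50% at 20 µM in the single-dose screen, limit read from the data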
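Measured by: fluorescence energy transfer, 422 nm excitation, 530/480 nm emission; test system: Cerulean-tagged RUNX1 Runt domain (FRET donor) fusion protein; buffer or medium: Tris pH 7.5 buffer with BSA; compound: one dose, 20 µM compound, 1% DMSO; times: two 1 h room-temperature incubations shielded from light; benchmarks: unlabeled CBFb 5 µM, positive control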
Hits are given with their value; i = inactive; ? = inconclusive; nt = no result given. Compounds with a hit are over-represented: about 1.7% of the library has one in this group of screens.

SMILES	RanGTP-Imp inh	Runt-SMMHC FRET	Hck-Nef inh	Runt-CBFb FRET
Cc1cccn2c(=O)c(/C=C(\C#N)C(=O)NCc3ccco3)c(N3CCCC(C)C3)nc12 (centres undefined)	i	nt	i	98
COc1ccc(CCn2c(=N)c(S(=O)(=O)c3ccc(Cl)cc3)cc3c(=O)n4ccccc4nc32)cc1	i	nt	nt	nt
Clc1ccsc1-c1ccnc(-n2cccc2)n1	i	i	i	i
COc1ccc(CCNC(=O)CN(c2cc(C)cc(C)c2)S(=O)(=O)c2c(C)noc2C)cc1OC	i	nt	nt	nt
CN1CCCN(Cc2ccccc2Br)CC1	i	nt	nt	nt
Cc1sccc1C1C(C#N)=C(N)SC(N)=C1C#N	68	i	i	i
COC(=O)c1ccc2c(c1)C(=O)/C(=C/c1ccc(O)cc1)O2	19.1	i	i	i
O=C(CCCCl)Oc1ccc2cc(-c3ccc4ccccc4n3)c(=O)oc2c1	102	86	i	i
COc1ccc(Cl)cc1S(=O)(=O)N1CCC(C(=O)N2CCOCC2)CC1	i	nt	nt	nt
O=S(=O)(c1cccc(Br)c1)N1CCN(CCc2ccccc2)CC1	i	nt	nt	nt
CCNC(=O)/C(C#N)=C/c1c(N2CCOCC2)nc2ccccn2c1=O	i	81.1	i	62.7
CCc1nnc(NC(=O)CCc2ccccc2OC)s1	i	nt	nt	nt
Nc1cccc2nc3ccccc3cc12	176	58	76	i
COc1ccccc1C(=O)NCCC(=O)N1CCCC(C)C1 (centres undefined)	i	nt	nt	nt
C/C(=N\NC(=O)c1nnn(-c2nonc2N)c1C(C)C)c1cc(C)sc1C	97	nt	nt	nt
COc1ccc(C)cc1S(=O)(=O)N1CCN(C(=O)c2ncoc2-c2cccc(F)c2)CC1	i	nt	nt	nt
N#Cc1c(N)n(C2CCCCC2)c2nc3ccccc3nc12	43	58	i	78
Cc1cccc(NC(=O)CN2C(=O)N/C(=C\c3ccc(-c4cccc(C(=O)O)c4)o3)C2=O)c1	26	80	80	85
CCOC(=O)/C(C#N)=C/c1c(N2CCN(C)CC2)nc2ccccn2c1=O	100.8	nt	nt	nt
CCOC(=O)c1cc(C(=O)OCC)c2cccc(C)n2c1=O	36	i	i	i
Cc1cccc(C)c1N(Cc1ccccc1F)S(C)(=O)=O	i	i	i	i
O=c1oc2c(O)cccc2cc1-c1nc2ccccc2[nH]1	133	nt	nt	nt
C=CCOc1c(Cl)cc(C(=S)N2CCCC2)cc1OCC	i	nt	nt	nt
C/C(=N\NC(=O)c1nnn(-c2nonc2N)c1C(C)C)c1ccc2ccccc2c1	i	nt	nt	nt
CCC(=O)NC(Nc1sc2c(c1C(=O)OC)CCN(C)C2)(C(F)(F)F)C(F)(F)F	66.4	61.0	i	i
SMILES	RanGTP-Imp inh	Runt-SMMHC FRET	Hck-Nef inh	Runt-CBFb FRET
CCc1ccc(/C=C2\Oc3cc(OS(C)(=O)=O)ccc3C2=O)cc1	i	i	i	i
N#C/C(=C\c1c(N2CCCCC2)nc2ccccn2c1=O)C(=O)NCc1ccco1	i	i	i	65
N=c1c(C(=O)NC2CCCC2)cc2c(=O)n3ccccc3nc2n1C1CCCCC1	180.7	nt	nt	nt
Cc1cc(C)cc(-n2c3nc4ccccc4nc3c3c(=O)n(Cc4ccco4)cnc32)c1	19	nt	i	i
Cc1nnc(NC(=O)CSc2nnc(CNC(=O)C34CC5CC(CC(C5)C3)C4)n2C2CCCCC2)s1	?	i	i	i
CC(=O)Nc1c(-c2cc(=O)oc3cc(C)ccc23)oc2ccccc12	i	nt	nt	nt
Cc1ccc(-n2c3nc(=O)n(C)c(=O)c-3cc3ccccc32)cc1	86.2	81.1	i	i
CS(=O)(=O)c1cnc(-c2cccnc2)nc1N	i	i	i	i
Cc1csc(NC(=O)CSc2[nH]c(=O)ncc2C)n1	i	nt	nt	nt
Clc1ccc(-c2ccnc(-n3cccc3)n2)s1	i	68	i	i
O=C(CCNC(=O)N1CCn2c1nc1ccccc12)NCc1ccccc1Cl	i	nt	nt	nt
CN1CCc2c(sc(NC(=O)Cc3ccccc3)c2C#N)C1	164	nt	nt	nt
O=C(O)c1ccccc1C(=O)N(c1ccccc1)c1ccccc1	31	nt	nt	nt
CCCn1nc(NS(=O)(=O)c2cccc3nonc23)c2cc3ccccc3nc21	i	nt	nt	nt
N#C/C(=C(/O)COC(=O)c1ccc(Cl)c(S(=O)(=O)N2CCOCC2)c1)c1nc2ccccc2[nH]1	i	i	i	i
COc1ccccc1CNC(=O)c1ccc2ccccc2n1	i	nt	nt	nt
Cc1c(Cl)cccc1NC(=S)N1CCCN(Cc2ccc(F)cc2)C1	i	i	i	i
Cc1ccc(NC(=O)CN2C(=O)NC3(CCCc4ccccc43)C2=O)c([N+](=O)[O-])c1 (centres undefined)	i	nt	nt	nt
O=C(Nc1ccc2nc(-c3cccs3)c(-c3cccs3)nc2c1)NC1CC1	121	i	i	i
CCOC(=O)C(Cc1c[nH]c2ccccc12)NC(=O)c1ccccc1Br (centres undefined)	i	nt	nt	nt
COc1cccc2oc3cc(C#CC4(O)CCCCC4)ccc3c(=O)c12	i	nt	nt	nt
CC(=O)Oc1ccc2cc(-c3ccccc3)c(=O)oc2c1	81	81	i	i
O=c1nc(-c2ccccc2)c2ccccc2[nH]1	i	i	i	i
NS(=O)(=O)c1ccc(N/N=C/c2ccc(O)c(O)c2O)c([N+](=O)[O-])c1	nt	65	51	i
O=Cc1c(N2CCN(c3ccccc3)CC2)nc2ccccn2c1=O	i	i	i	i
SMILES	RanGTP-Imp inh	Runt-SMMHC FRET	Hck-Nef inh	Runt-CBFb FRET
CC(C)(C)C(=O)/C=c1\s/c(=C\c2ccc(-c3ccc([N+](=O)[O-])cc3)o2)c(=O)n1CC(=O)NC(N)=O	i	i	i	i
CCOc1ccc2nc(NCCCNS(=O)(=O)c3ccc(C)cc3)c(C#N)cc2c1	129	102	i	i
CN1CCN(C(=O)c2ccc(CNS(=O)(=O)c3cccc(Cl)c3)cc2)CC1	i	nt	nt	nt
CCOC(=O)C1CCN(c2nc3ccccc3n2CC(=O)c2ccccc2)CC1	21.2	i	i	i
CCCCn1c(=O)nc2n(-c3ccc(Cl)cc3)c3ccccc3cc-2c1=O	59.1	82.3	i	103.1
COc1cccc(CN2C(=O)c3cccc(N)c3C2=O)c1	?	73	i	i
COc1ccccc1N1CCN(C(=O)c2ccc3nc(-c4ccco4)c(-c4ccco4)nc3c2)CC1	33	i	i	i
CCN1CCc2c(C#N)c(N3CCOCC3)nc(NCCO)c2C1	54	62	i	i
O=C(CN1C(=O)c2ccccc2S1(=O)=O)NC(Nc1ccccc1F)C(Cl)(Cl)Cl (centres undefined)	i	i	i	i
CCNC(=S)NC(=NCc1cccnc1)Nc1nc(C)cc(C)n1	19	nt	nt	nt
O=[N+]([O-])c1cccc(/C=C/c2nc(C=Nc3ccc4ccccc4c3)c(O)o2)c1	nt	i	i	i
C=CCN1C(=O)/C(=C/c2ccc(OC(C)=O)c(OCC)c2[N+](=O)[O-])SC1=S	i	i	i	i
CCCC(=Nc1ccccc1OC)C1=C(O)CC(c2ccccc2)CC1=O (centres undefined)	i	i	i	i
COc1cc(C(=S)N2CCCC2)ccc1O	i	66.5	i	i
Cc1cccc(OC2CCN(Cc3c(C(=O)N4CCCC4)nc4ccccn34)CC2)c1	i	i	i	i

Screening results as filed in PubChem BioAssay.
